Assay results taken from ChEMBL document CHEMBL1154747, “Synthesis and cytotoxic evaluation of beta-alkyl or beta-aryl-delta-methyl-alpha-methylene-delta-lactones. Comparison with the corresponding gamma-lactones” (Eur J Med Chem, 2010).

How the values were obtained:
Assay type in all cases: functional, cell-based
L1210 = assay: Cytotoxicity against mouse L1210 cells after 48 hrs by MTT assay; conditions: L1210, 48 h
Procedure, shortened: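 Mouse L-1210 leukemia cells in RPMI 1640 with 10% FCS, gentamycin 50 µg/mL and 0.02 M HEPES; seeded at 1.5 × 10^3 cells/mL, drug added after 24 h, then 48 h further incubation. Cell number relative to untreated control by tetrazolium dye method; IC50 from concentration-survival curves by non-linear (quasi-Newton) fitting, mean of at least three experiments.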

HL-60 = assay: Cytotoxicity against human HL60 cells after 48 hrs by MTT assay; conditions: HL-60, 48 h
Procedure, shortened: (§1)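 HL-60 (promyelocytic) and NALM-6 (lymphoblastic) human leukemia cells in RPMI 1640 with 10% heat-inactivated FBS, streptomycin/penicillin, 37 °C, 5% CO2; exponentially growing cells seeded 8 × 10^3/well. Compounds from fresh DMSO stocks diluted in medium, 10^-7 to 10^-3 M, 46 h, then MTT 2 h; formazan dissolved in 20% SDS/50% DMF pH 4.7, A562/630. IC50 from concentration-response curves, ≥3 experiments.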

NALM-6 = assay: Cytotoxicity against human NALM6 cells after 48 hrs by MTT assay; conditions: NALM-6, 48 h; procedure, shortened: as §1

Structure (SMILES) | IC50 (L1210) [µM] | IC50 (HL-60) [µM] | IC50 (NALM-6) [µM]
C=C1C(=O)O[C@@H](C)[C@@H]1c1ccc(Br)cc1 (relative stereo) | 0.58 | 6.66 | 1.1
C=C1C(=O)O[C@H](C)[C@@H]1c1ccc([N+](=O)[O-])cc1 | 1.9 | 21.7 | 3.77
C=C1C(=O)O[C@H](C)[C@@H]1c1ccc(OC)cc1 (relative stereo) | 4.4 | 4.82 | 5.59
C=C1C(=O)O[C@H](C)[C@@H]1c1ccc(C)cc1 (relative stereo) | 5.5 | 5.62 | 5.97
C=C1C(=O)O[C@@H](C)[C@@H]1c1ccc(C)cc1 (relative stereo) | 1.5 | 5.01 | 4.39
C=C1C(=O)O[C@H](C)[C@@H]1c1ccc2c(c1)OCO2 (relative stereo) | 1.4 | 33.3 | 4.7
C=C1C(=O)OC(C)CC1c1ccc2c(c1)OCO2 (stereo not drawn) | 7 | 5.52 | 5.46
C=C1C(=O)O[C@@H](C)[C@@H]1c1ccc(OC)cc1 (relative stereo) | 1.95 | 5.56 | 5.42
C=C1C(=O)OC(C)CC1c1ccc(OC)cc1 (stereo not drawn) | 0.8 | 5.95 | 5.76
C=C1C(=O)OC(C)CC1c1ccc([N+](=O)[O-])cc1 (stereo not drawn) | 1.2 | 6.12 | 3.42
C=C1C(=O)OC(C)CC1C1CCCCC1 (stereo not drawn) | 13 | 40.6 | 15.8
C=C1C(=O)OC(C)CC1c1ccccc1OC (stereo not drawn) | 2.1 | 6.44 | 6.26
C=C1C(=O)OC(C)CC1C(C)C (stereo not drawn) | 44.4 | 61.2 | 56.4
C=C1C(=O)O[C@@H](C)[C@@H]1c1ccc2c(c1)OCO2 (relative stereo) | 0.8 | 5.35 | 5
C=C1C(=O)O[C@H](C)[C@@H]1c1ccc(Br)cc1 (relative stereo) | 7.8 | 4.28 | 4.25
C=C1C(=O)OC(C)CC1c1ccc(Br)cc1 (stereo not drawn) | 1.75 | 4.77 | 4.51
